From PubChem BioAssay
Ba/F3 V617F tox: reduced viability of JAK2V617F-dependent Ba/F3 cells, primary screen, JAK2V617F inhibitor project, cell-based, Ba/F3 EpoR-JAK2V617F, luminescence; ATP luminescence; inhibition, % at 5.6 µM; 1.1% of 220,000 active; AID 1446, 2008;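 active means inhibition above the campaign mean plus 3 SD over all tested compounds, cut at about 24% in these data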;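 further: cytokine-independent growth of Ba/F3 cells driven by EpoR plus mutant JAK2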
bCat nuc transl: modulators of beta-catenin nuclear translocation, primary screen, imaging, HeLa cells, immunofluorescence, high-content; nuclear translocation activity, % at 5 µM; 0.3% of 190,000 active; AID 1665, 2009;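 active means nuclear translocation activity above 50% at 5 µM, with a well cell count of 50 or more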;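 further: per-cell ratio of nuclear to cytoplasmic median beta-catenin stain intensity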
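Test system: human HeLa cells, endogenous beta-catenin. Times: 24 h compound exposure, 37°C. Measured by: beta-catenin immunofluorescence imaging with DAPI.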
Lmaj promast: Leishmania major promastigote growth inhibition, primary screen | Leishmania major promastigotes, resazurin fluorescence viability | inhibition, % at 10 µM | 9% of 200,000 active | AID 1063, 2008; in the data active means inhibition above about 50%;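 further: promastigotes grown with compound for 44 hours at 28 °C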
BaF3 tox: parental Ba/F3 cell viability inhibition, counter-screen for JAK2V617F inhibitor project, murine pro-B, CellTiter-Glo luminescence; CellTiter-Glo ATP luminescence; inhibition, % at 5.6 µM; AID 1486, 2009; 1.1% of 220,000 active;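 active means inhibition above a per-campaign cutoff, the mean inhibition of all tested compounds plus 3 SD, cut at about 27% in these data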
MT stabilizer: microtubule stabilizers in HeLa cells, primary screen, imaging, high-content imaging | 0.83% of 200,000 active | HeLa tubulin immunostaining HCS, 24 h; share of cells brighter than vehicle mean+2SD | % tubulin-high responders, % at 10 µM | AID 2205, 2009;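 active means plate Z-score above 3 for both tubulin-high and condensed-nucleus cell shares, with cell loss under 80%, at 10 µM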;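 further: anti alpha tubulin signal scored within the nucleus-defined area of each cell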
APP transl inh: inhibitors of APP translation via 5'UTR reporter, primary screen, APP 5'UTR luciferase, SH-SY5Y cells | SH-SY5Y APP 5'UTR-luciferase reporter, luminescence | inhibition, % at 2 µM | 0.82% of 190,000 active | AID 1285, 2008;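 active means inhibition above a set limit, derived from the sample mean plus 3 SD, cut at about 45% in these data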
Hits are given with their value; i = inactive; nt = no result given. Only some compounds are listed: those with a hit (about 9.6% of all), similar ones and a draw of the others.

SMILES	Ba/F3 V617F tox	bCat nuc transl	Lmaj promast	BaF3 tox	MT stabilizer	APP transl inh
CC(C)(C)NC(=S)NC(C)(C)C	i	i	nt	i	nt	nt
O=C(COc1ccccc1-c1ccccc1)N/N=C/c1cccc2ccccc12	i	112	i	i	i	95
Cc1nn(-c2ccccc2)c(C)c1/C=N/Nc1nc2ccccc2[nH]1	i	i	100	i	i	i
Oc1c(Cl)cc(Cl)c2cccnc12	i	i	96	i	i	i
Cc1ccccc1NC(=S)N/N=C/C(C)c1ccccc1 (centres undefined)	i	i	97	i	i	i
CC(C)C(=O)NC(c1ccc([N+](=O)[O-])cc1)c1c(O)ccc2ccccc12 (centres undefined)	i	i	97	i	i	i
CC(C)(C)c1ccc(S(=O)(=O)N2CCC(CO)(CC3CCCCO3)CC2)cc1 (centres undefined)	i	i	i	i	i	i
Oc1ccccc1C1CC(c2cccs2)=NC(c2cccc(Br)c2)N1 (centres undefined)	i	i	i	i	i	i
CCOC(=O)c1oc2nc(CC(C)C)c3c(c2c1N)CCCC3	i	i	nt	i	nt	nt
CC1(C)Cc2cccc(OCC(O)CN3CCN(c4ccccn4)CC3)c2O1 (centres undefined)	i	i	85	i	i	i
O=C(c1ccccc1Cl)N1CCC(n2cccc2)CC1	i	i	nt	i	nt	nt
CC1=NOC(=O)/C1=C/c1ccc(O)cc1	i	i	i	i	i	i
COc1cccc(-c2nn(C)c3sc(C(=O)N4CCN(c5ccccn5)CC4)cc23)c1	i	i	i	i	13	i
COc1cc(-c2cc(C(=O)Nc3c(Cl)cc(Cl)cc3Cl)c3ccccc3n2)cc(OC)c1OC	i	nt	81	i	i	i
CCOc1ccc(CNCc2ccccc2Cl)cc1	i	i	i	i	i	i
O=[N+]([O-])c1ccccc1N/N=C1\CC2CC=CC12 (centres undefined)	i	i	i	i	i	i
O=C1CSc2ccc(C(=O)NCC(c3ccco3)N3CCCCC3)cc2N1 (centres undefined)	i	i	i	i	i	i
O=C(CC1SCCNC1=O)Nc1cccc([N+](=O)[O-])c1 (centres undefined)	i	i	nt	i	nt	nt
CC1C/C(=C/c2ccncc2)C(=O)/C(=C/c2ccncc2)C1 (centres undefined)	i	nt	101	i	37	95
Cc1ccc(NC(=O)n2ccc(-c3ccc(-n4ccnc4)cc3)n2)cc1	i	i	i	i	i	i
CC(=O)Nc1ccc(-c2csc(NC(=O)CCCc3cccs3)n2)cc1	i	nt	75	i	i	i
CCC1Oc2ccc(C)cc2N(CC(=O)N(Cc2ccncc2)Cc2ccco2)C1=O (centres undefined)	i	i	80.1	i	i	i
Nc1c(-c2ccccc2)c(CSc2nc3ccccc3[nH]2)nn1-c1cccc(Cl)c1	i	i	98.0	i	i	i
CCOc1cc(/C=N/NC(=O)CN2CCCCC2)ccc1OCc1cccc(Cl)c1	i	i	97	i	i	i
COc1ccc(Nc2nc(NC(C)(C)C)nc(N3CCCC3)n2)c(OC)c1	i	nt	95.8	i	i	i
SMILES	Ba/F3 V617F tox	bCat nuc transl	Lmaj promast	BaF3 tox	MT stabilizer	APP transl inh
COc1ccc(/C=N/NC(=O)c2cccnc2)cc1CSc1ccccn1	i	65	nt	i	nt	nt
Nc1nc(N2CCN(c3cccc(Cl)c3)CC2)n[nH]1	i	i	i	i	i	i
Cc1nn(C)c(Cl)c1CN1CCN(C2CCCCC2)C(CCO)C1 (centres undefined)	i	i	i	i	i	i
COC(=O)CSc1ccc(S(=O)(=O)N2CCC(C)CC2)cc1[N+](=O)[O-]	i	i	i	i	i	i
COc1ccc(C(=O)CSc2nnc(CNc3nc(-c4ccccc4)cs3)n2C)cc1	i	i	i	i	i	i
COc1cccc(CN(Cc2cccnc2)S(=O)(=O)c2ccc(-n3cnnn3)c(C)c2)c1	i	i	100	i	i	i
Cc1ccccc1C(=O)NC1CC2CCC(C1)N2Cc1ccccc1 (centres undefined)	i	i	85.6	i	i	i
Cc1cc(C)c(S(=O)(=O)Nc2ccc(O)cc2)c(C)c1	i	i	i	i	i	i
O=C(NCCc1c[nH]c2ccccc12)c1cc(S(=O)(=O)N2CCCCC2)ccc1N1CCOCC1	i	i	65	i	i	i
CCOc1cc(/C=N/Nc2nc(Nc3ccccc3)nc(N3CCCCC3)n2)ccc1OCC(=O)O	i	i	i	i	i	i
COc1ccc(OC)c(S(=O)(=O)N2CCC(C(=O)N(C)Cc3ccccc3)CC2)c1	i	i	nt	i	nt	nt
O=C(COc1nsnc1N1CCOCC1)N/N=C/c1ccccc1O	i	nt	i	i	i	i
CCCCN1C(=O)NC2NC(=O)NC21 (centres undefined)	i	i	i	i	i	i
COc1ccc(NC(=O)Cn2cnc3c(oc4nc5c(cc43)COC(C)(C)C5)c2=O)cc1	i	i	nt	i	nt	nt
c1ccc(-n2ncc3c(N4CCN(c5ccccn5)CC4)nc(N4CCOCC4)nc32)cc1	nt	i	nt	nt	nt	nt
O=C(CCCOc1ccc(Cl)cc1Cl)Nc1ccncc1	i	nt	99	i	i	i
c1ccc(COc2ccc(OCCCCN3CCCC3)cc2)cc1	i	i	92.1	i	i	i
COc1ccc(-n2c3c(cc(C(=O)NCc4ccco4)c2=O)C(=O)CC(C)(C)C3)cc1	i	i	55	i	i	i
O=C(/C=C/c1cccc(O)c1)c1cccnc1	i	i	98.6	i	i	i
O=C1CCC/C1=c1\s/c(=C\c2cccnc2)c(=O)n1-c1ccccc1	i	i	55	i	i	i
CCN(CC)S(=O)(=O)c1ccc(C(=O)Nc2nnc(-c3ccco3)o2)cc1	i	i	91.9	i	i	i
Brc1ccc(Nc2ncnc3[nH]ncc23)cc1	i	i	nt	i	nt	nt
COc1cccc(CNCCO)c1OCc1ccccc1Cl	i	nt	i	i	i	nt
Cc1cc(C(=O)CSc2nc(N)cc(N)n2)c(C)n1-c1cccc(F)c1	i	i	77	i	i	i
COc1ccc(/C=C/C(=O)C23CC4CC(CC(C4)C2)C3)cc1CN1CCOCC1	i	i	66	i	i	i
